Screening results as filed in PubChem BioAssay.
This is a sample that favours compounds with a hit; in the whole collection about 0.74% have one here.
RGS16-Gao HTS – modulators of RGS16 binding to Galphao, primary screen, biochemical, human proteins, multiplexed bead flow cytometry. Regulator of G-protein signaling 16 (Homo sapiens) + Guanine nucleotide-binding protein …. bead-based flow cytometry RGS16-Galphao binding, fluorescence; actives lie on both sides. binding response (% of control), % at 10 µM. 220,000 tested, 0.38% active;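 further: Galphao activated by GDP with aluminum fluoride before binding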
Target sequence (O15492 whole entry, looked up): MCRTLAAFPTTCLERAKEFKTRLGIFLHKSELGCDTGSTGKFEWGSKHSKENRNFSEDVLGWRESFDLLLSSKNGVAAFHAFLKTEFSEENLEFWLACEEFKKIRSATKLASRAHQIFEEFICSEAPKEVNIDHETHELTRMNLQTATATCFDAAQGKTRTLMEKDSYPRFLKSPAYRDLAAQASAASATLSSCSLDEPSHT
Target sequence (P09471 whole entry, looked up): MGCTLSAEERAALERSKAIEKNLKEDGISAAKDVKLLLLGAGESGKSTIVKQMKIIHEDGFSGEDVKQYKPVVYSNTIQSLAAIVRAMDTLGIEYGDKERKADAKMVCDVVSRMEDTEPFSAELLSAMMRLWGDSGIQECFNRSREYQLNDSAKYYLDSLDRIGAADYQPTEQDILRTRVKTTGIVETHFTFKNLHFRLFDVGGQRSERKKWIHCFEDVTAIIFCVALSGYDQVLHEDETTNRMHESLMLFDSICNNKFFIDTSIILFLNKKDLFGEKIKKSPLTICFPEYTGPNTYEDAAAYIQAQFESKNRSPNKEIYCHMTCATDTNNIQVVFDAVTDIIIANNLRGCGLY
RGS8-Gao – RGS8-Galphao binding modulators, primary screen, biochemical, multiplexed bead flow cytometry. Guanine nucleotide-binding protein G(o) subunit alpha (Homo sapiens), P09471. response (percent of control binding), % at 10 µM. 220,000 tested, 0.34% active. actives lie on both sides; in the data active means response below about 60% or above about 140%; inactive means in between;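 further: Galphao activated as the GDP aluminium fluoride complex binding bead-coupled RGS8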
RGS4-Gao reg – modulators of RGS4 binding to Galphao, primary screen, biochemical, multiplexed bead flow cytometry | AID 1415, 2008 | 220,000 tested, 0.33% active | Guanine nucleotide-binding protein G(o) subunit alpha (Homo sapiens), P09471 | actives lie on both sides | binding response (% of control), % at 10 µM; in the data active means binding response below about 49% or above about 150%; inactive means in between;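 further: fluorescent Galphao activated with aluminum fluoride binding bead-coupled RGS4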
Calb biofilm kill – clotrimazole potentiators killing C. albicans biofilm, primary screen, 4-compound mixtures; inhibition, % at 7.6 µM; 120,000 tested, 0.02% active; C. albicans biofilm persisters + clotrimazole, fluorescence viability; primary screen in compound mixtures of four per well;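 further: compounds exposed to preformed 24 h biofilms for 48 h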
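Probe or stimulus – Clotrimazole 50 µg/mL co-treatment · System – C. albicans biofilms · Schedule – 24 h biofilm formation, then 48 h compound exposure, 37 °C · Evaluation – percent inhibition of biofilm viability · Technique – 2-h Alamar Blue fluorescence, 535/590 nm excitation/emission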
RGS7-Gao reg – RGS7-Galphao binding modulators, primary screen, biochemical, multiplexed bead flow cytometry; binding response (% of control), % at 10 µM; 220,000 tested, 0.35% active; Guanine nucleotide-binding protein G(o) subunit alpha (Homo sapiens), P09471; actives lie on both sides; in the data active means binding response below about 49% or above about 150%; inconclusive means no clear call, values can overlap the other calls; inactive means in between;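 further: fluorescent Galphao held in activated GDP-AlF4 state binding bead-coupled RGS7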
RGS-Gao – modulators of RGS–Galpha-o binding, primary screen, biochemical, multiplexed beads, flow cytometry, RGS4/7/8/16/19; shares compounds with RGS16-Gao HTS; multiplexed bead flow cytometry; RGS4–Galpha-o binding response, % at 10 µM; 1,600 tested, 99% active;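 further: fluorescently labeled Galpha-o bound to GDP with aluminium fluoride binding biotinylated RGS beads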
Biotin-avidin – disruption of biotin probe capture by avidin, counter-screen for RGS protein interaction modulators, biochemical, flow cytometry, bead-based; streptavidin beads, fluorescein-biotin binding; shares compounds with RGS16-Gao HTS; 1,700 tested, under 10 active; inhibition, % at 10 µM; AID 1783, 2009;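 active means inhibition above 50%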;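 further: median green fluorescence of gated singlet beads compared with DMSO control wells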
RGS8-Gao confirm – RGS8-Galphao binding modulators, confirmation, biochemical, multiplexed bead flow cytometry, single concentration; shares compounds with RGS16-Gao HTS; bead-based flow cytometry RGS8-Galphao binding, fluorescence; actives lie on both sides; binding response (% of control), % at 10 µM; 1,700 tested, 3% active; AID 1836, 2009; in the data active means binding response below about 72% or above about 130%; inactive means in between;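 further: Galphao activated as GDP AlF4 complex before binding bead RGS8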
RGS7-Gao single – RGS7-Galphao binding modulators, confirmation, biochemical, multiplexed bead flow cytometry, single concentration | AID 1837, 2009 | response (percent of control binding), % at 10 µM | 1,700 tested, 7.8% active | bead-based flow cytometry RGS7-Galphao binding; actives lie on both sides | shares compounds with RGS16-Gao HTS; in the data active means response below about 75% or above about 130%; inactive means in between;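 further: fluorescent Galphao activated with GDP and aluminum fluoride binding bead-coupled RGS7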
RGS16-Gao conf – modulators of RGS16-Galphao protein binding, confirmation, biochemical, single concentration, multiplexed bead flow cytometry; shares compounds with RGS16-Gao HTS; bead-based flow cytometry; actives lie on both sides; response (% of control binding), % at 10 µM; 1,700 tested, 4% active; AID 1838, 2009; in the data active means response below about 74% or above about 130%; inactive means in between;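 further: Galphao activated as the GDP aluminium fluoride complex binding bead-coupled RGS16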
RGS4-Gao confirm – modulators of RGS4-Galphao protein binding, confirmation, biochemical, single concentration, multiplexed bead flow cytometry | binding response (% of control), % at 10 µM | 1,700 tested, 4% active | actives lie on both sides | AID 1840, 2009 | shares compounds with RGS16-Gao HTS; in the data active means binding response below about 74% or above about 130%; inactive means in between
RGS19-Gao conf – regulators of RGS19-Galphao binding, confirmation, biochemical, single point, multiplexed bead flow cytometry. shares compounds with RGS16-Gao HTS. bead-based flow cytometry RGS19-Galphao binding; actives lie on both sides. response (percent of control binding), % at 10 µM. 1,700 tested, 5% active; in the data active means response below about 50% or above about 160%; inactive means in between
A number is an active result; i = inactive; ? = inconclusive; nt = not tested or not shown; [ ] = dose if it differs, or a comment. Unless noted, how the calls were made is not given here.

SMILES	RGS16-Gao HTS	RGS8-Gao	RGS4-Gao reg	Calb biofilm kill	RGS7-Gao reg	RGS-Gao	Biotin-avidin	RGS8-Gao confirm	RGS7-Gao single	RGS16-Gao conf	RGS4-Gao confirm	RGS19-Gao conf
Cn1cnnc1SCC(=O)Nc1c(F)cc(F)cc1Br	nt	nt	nt	nt	nt	nt	i	i	i	i	i	i
CCCOC(=O)c1ccc(OC(=O)c2ccco2)cc1	i	i	176[activator]	nt	i	nt	i	i	i	i	i	i
COc1cc(C(=O)Nc2ccc(-n3cnnn3)c(C)c2)cc(OC)c1OC	24	41	25	nt	28	nt	i	i	i	i	i	i
CCCOc1ccc(C(CC(=O)O)NC(=O)c2cccs2)cc1 (stereo not drawn)	i	i	i	nt	i	nt	nt	nt	nt	nt	nt	nt
COC(=O)C1=C(C)N(Cc2ccco2)C(=O)/C1=C\c1ccc(N(C)C)cc1	231[activator]	i	i	i	i	111	i	i	i	i	i	i
CC(C)(C)c1ccc(-c2nnc(SCC(=O)NC3CCS(=O)(=O)C3)n2N)cc1 (stereo not drawn)	i	i	i	i	i	nt	nt	nt	nt	nt	nt	nt
CCCc1cc(-c2nc(-c3ccc(Br)cc3)cs2)ccn1	-6.4	i	i	i	i	83	i	i	i	i	i	i
O=C(CNC(=S)N(Cc1ccccc1)Cc1cccnc1)NCCN1CCOCC1	i	i	i	i	i	nt	nt	nt	nt	nt	nt	nt
FC(F)(F)c1nnc2ccc(N3CCCC3)nn12	i	i	i	nt	i	nt	nt	nt	nt	nt	nt	nt
CC(C)N(Cc1ccccc1)CC(O)COc1ccc(S(=O)(=O)N2CCOCC2)cc1Cl (stereo not drawn)	i	i	i	i	?	nt	nt	nt	nt	nt	nt	nt
Cc1nc(CCNS(=O)(=O)c2cccnc2)cs1	i	i	i	i	?	nt	nt	nt	nt	nt	nt	nt
COc1nc(N)c(S(=O)(=O)c2ccccc2)cc1C#N	i	145[activator]	i	nt	i	124	i	i	i	i	i	i
NCC(c1ccccc1)(c1ccccc1)c1ccccc1	24	i	i	i	i	98	i	i	i	i	i	i
O=c1[nH]c2ccccc2nc1/C=C/c1ccc(Cl)cc1	nt	nt	nt	i	nt	nt	i	i	i	i	i	i
Cc1cc(C)n(C(N)=NC(=O)c2ccc([N+](=O)[O-])cc2)n1	i	54	35	i	?	nt	i	i	i	i	i	i
COc1cc2c(cc1OC)C(C(=O)NCc1cccnc1)C(c1cccnc1)N(C)C2=O (stereo not drawn)	i	i	i	nt	169.9[activator]	118.5	nt	nt	nt	nt	nt	nt
O=C(NNC(=O)c1ccncc1)NC1CCCCC1	i	i	i	i	i	nt	nt	nt	nt	nt	nt	nt
